# Data: PMC5386783 (Nature medicine, 2016)
# pIC50: −log10 of the molar value. “And” between values parts separate entries of the source, which are not always exact repeats. Identical values can stand only once.
# Legend:
# [1] = tested on: forebrain-specific hNPCs; format: cell-based, human
# In short: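 Forebrain hNPCs were derived from iPSCs via embryoid bodies, rosettes and neurospheres. Monolayers were exposed to ZIKV FSS-13025 (MOI 0.04–0.08) ± test compound and immunostained 72 h later for ZIKV envelope, cleaved caspase-3 and DAPI; %Cas3+/DAPI cells, mean ± s.e.m., n = 3 cultures, one-way ANOVA. C1–2 iPSC forebrain organoids: exposed on day 18 for 24 h, fresh medium 9 more days, then fixed and immunostained.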
# [2] = tested on: activated caspases; settings: cited from earlier work
# [3] = tested on: ZIKV-induced caspase-3 activity; test: Caspase-3/7 activity assay in ZIKV-infected SNB-19 cells; format: cell-based; settings: Homo sapiens, SNB-19, read-out: IC50, caspase activity
# In short: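 SNB-19 cells (250/well, PDL-coated 1536-well) were grown 16 h at 37 °C/5% CO2, given pin-transferred test compound for 30 min, then ZIKV at 2 FFU/cell for 6 h. Caspase-Glo 3/7 reagent was added for 30 min at room temperature and luminescence read. Uninfected cells were 0% and infected cells 100%. Confirmation used 11-point 1:3 dilutions, n = 3, and IC50 came from curve fits.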
# [4] = tested on: SNB-19 cells; test: ATP content cell viability assay in ZIKV-infected SNB-19 cells; format: cell-based; settings: Homo sapiens, SNB-19, read-out: IC50, cell viability
# [5] = oral delivery, BID, × 4 days; cited from earlier work
# [6] = cited from earlier work
# [7] = tested on: ZIKV; test: Intracellular ZIKV RNA levels; format: cell-based, Zika virus; settings: read-out: IC50, intracellular ZIKV RNA levels
# In short: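 SNB-19 cells, astrocytes or hNPCs (~3×10^5/well, 12-well) were treated with test compound 1 h before ZIKV (MOI 0.5–1) and harvested 24–48 h post-infection. Total RNA (500–1000 ng) was reverse-transcribed with random hexamers. SYBR qPCR used ZIKV NS1 primers, with GAPDH as the endogenous control. Fold change was calculated by ΔΔCT, normalised to control cells.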
# [8] = tested on: ZIKV; test: ZIKV infection and production in hNPCs and astrocytes; format: cell-based, Zika virus; settings: PRVABC59
# In short: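 Astrocytes were treated with test compound 1 h before PRVABC59 (MOI 0.5), fixed 24 h post-infection, and immunostained for ZIKV envelope protein with DAPI. Stained cells were counted. Virus released into culture supernatant was titrated as focus-forming units on Vero cells.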
# [9] = tested on: astrocytes; test: Astrocyte viability, compound toxicity; format: cell-based; settings: at levels lower than 3 μM
# In short: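 Cells were seeded in 96-well plates and, one day later, treated with test compound for 24–48 h without virus. Viability was then read with a CellTiter-Glo luminescent ATP substrate.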
# [10] = ref WHO http://apps.who.int/medicinedocs/en/d/Jh2922e/3.1.3.html; cited from earlier work
# [11] = tested on: ZIKV; test: Time-of-addition experiment in SNB-19 cells; format: cell-based, Zika virus; settings: PRVABC59, MOI = 1, 10 μg/ml anti-AXL antibody, 2 μM Niclosamide, 92 μM PHA-690509
# In short: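 SNB-19 cells received test compound or 10 μg/ml anti-AXL antibody either 1 h before or 4 h after PRVABC59 infection (MOI 1). NS1 was detected by western blot, and NS1/GAPDH band intensities were normalised to DMSO. n = 3 cultures; one-way ANOVA versus DMSO.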
# [12] = tested on: ZIKV; test: ZIKV production from SNB-19 cells, focus-forming unit assay on Vero cells; format: cell-based, Zika virus; settings: for concentrations suppressing production of infectious ZIKV particles: PRVABC59, MOI = 0.5, 24 hours post infection
# [13] = tested on: ZIKV; test: ZIKV NS1 expression; format: cell-based, Zika virus; settings: SNB-19 cells; three strains; dose-dependent
# In short: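 SNB-19 cells were treated with titrated test compound 1 h before FSS-13025, PRVABC59 or MR766 (MOI 1) and harvested at 24 h for NS1 western blot. NS1/GAPDH bands were normalised to DMSO. Secreted NS1 in the medium after 24 h was measured by NS1 ELISA kit. n = 3 cultures; one-way ANOVA versus DMSO or the 0 μM group.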
# [14] = tested on: ZIKV; test: ZIKV production from iPSC-derived human astrocytes, FFU assay; format: cell-based, Zika virus; settings: read-out: IC50, ZIKV production upon infection of human astrocytes; PRVABC59
# [15] = tested on: hNPC; test: hNPC proliferation after ZIKV infection with compound treatment; format: cell-based, human; settings: ZIKV-infected hNPCs
# [16] = tested on: hNPC; test: hNPC proliferation in brain organoids, compound alone without ZIKV; format: cell-based, human; settings: PHA-690509 1 μM, Seliciclib 5 μM
smiles,measurement,setting,value
C[C@H](NC(=O)C(=O)Nc1ccccc1C(C)(C)C)C(=O)N[C@@H](CC(=O)O)C(=O)COc1c(F)c(F)cc(F)c1F [Emricasan],suppression of ZIKV replication (ZIKV antigen),[1]; 2D and 3D cultures,does not suppress ZIKV replication
same,number of active (cleaved) caspase-3-expressing forebrain-specific hNPCs,"[1]; infected by FSS13025, monolayer and 3D organoid cultures",reduced
same,activity against activated caspases in vitro,[2],sub-to nano-molar activity
same,pIC50,[3],6.05 to 6.89
same,pIC50,[4],6.05 to 6.89
same,maximum concentration in human blood,[5],2.36 μg/ml and 4.15 μM
same,overall concentration in human blood,[5],1.90 μg/ml and 3.35 μM
same,tolerability in human trials,[6],well tolerated in human trials without significant adverse events
O=C(Nc1ccc([N+](=O)[O-])cc1Cl)c1cc(Cl)ccc1O [Niclosamide],pIC50,[7]; Zika virus,6.43
same,ZIKV infection and production in hNPCs and astrocytes,[8],inhibited ZIKV infection and production
same,"toxicity, astrocyte viability",[9],minimal toxicity
same,"mutagenic, teratogenic or embryotoxic potential",[10],"not been shown to be mutagenic, teratogenic or embryotoxic"
same,inhibition of ZIKV infection by time of addition,[11],effectively inhibited ZIKV infection when added either 1 hour before or 4 hours after virus inoculation
same,concentrations suppressing production of infectious ZIKV particles,[12],sub-micromolar concentrations
same,inhibition of ZIKV as measured by NS1 expression,[13],inhibited all three strains of ZIKV
CC(=O)Nc1ccc([C@H](C)C(=O)Nc2ncc(C(C)C)s2)cc1 [PHA-690509],pIC50,[7],5.76
same,ZIKV infection and production in hNPCs and astrocytes,[8],inhibited ZIKV infection and production
same,pIC50,[14],~6.70
same,"toxicity, astrocyte viability",[9],minimal toxicity
same,inhibition of ZIKV infection by time of addition,[11],effectively inhibited ZIKV infection when added either 1 hour before or 4 hours after virus inoculation
same,concentrations suppressing production of infectious ZIKV particles,[12],sub-micromolar concentrations
same,inhibition of ZIKV as measured by NS1 expression,[13],inhibited all three strains of ZIKV
same,rescue of ZIKV-induced reduction in hNPC proliferation,[15],partially rescued
CC(C)c1nn(-c2c(Cl)cccc2Cl)c2nc(Cc3ccc(OCCO)cc3)[nH]c(=O)c12 [RGB-286147],pIC50,"[12]; read-out: IC50, ZIKV production",7.57
CC[C@H](CO)Nc1nc(NCc2ccccc2)c2ncn(C(C)C)c2n1 [Seliciclib],effect of treatment alone on hNPC proliferation in brain organoids,[16],minimal effect
same,rescue of ZIKV-induced reduction in hNPC proliferation,[15],partially rescued
